Hits are enriched below; roughly 3.1% of the tested compounds scored in any of these assays.
PREPL inhibitor = inhibits the human prolyl oligopeptidase-like enzyme. Q4J6C6. recombinant PREPL, fluorescence polarization activity-based probe. inhibition, % at 5.96 µM. 320,000 tested, 0.68% active. AID 2751; in the data active = inhibition above about 43%;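 also: 0% = enzyme with DMSO and 100% = wells lacking enzyme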
Apaf1 inhib = human Apaf-1 inhibition | O14727 | inhibition, % at 20 µM | reconstituted apoptosome caspase-3 activity, DEVD-Rh110 fluorescence | 330,000 tested, 0.71% active; active = inhibition of at least 40% at 20 µM;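 also: plate controls were DMSO wells for no effect and DEVD-CHO caspase inhibitor wells for full effect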
Target sequence (O14727 whole entry, looked up): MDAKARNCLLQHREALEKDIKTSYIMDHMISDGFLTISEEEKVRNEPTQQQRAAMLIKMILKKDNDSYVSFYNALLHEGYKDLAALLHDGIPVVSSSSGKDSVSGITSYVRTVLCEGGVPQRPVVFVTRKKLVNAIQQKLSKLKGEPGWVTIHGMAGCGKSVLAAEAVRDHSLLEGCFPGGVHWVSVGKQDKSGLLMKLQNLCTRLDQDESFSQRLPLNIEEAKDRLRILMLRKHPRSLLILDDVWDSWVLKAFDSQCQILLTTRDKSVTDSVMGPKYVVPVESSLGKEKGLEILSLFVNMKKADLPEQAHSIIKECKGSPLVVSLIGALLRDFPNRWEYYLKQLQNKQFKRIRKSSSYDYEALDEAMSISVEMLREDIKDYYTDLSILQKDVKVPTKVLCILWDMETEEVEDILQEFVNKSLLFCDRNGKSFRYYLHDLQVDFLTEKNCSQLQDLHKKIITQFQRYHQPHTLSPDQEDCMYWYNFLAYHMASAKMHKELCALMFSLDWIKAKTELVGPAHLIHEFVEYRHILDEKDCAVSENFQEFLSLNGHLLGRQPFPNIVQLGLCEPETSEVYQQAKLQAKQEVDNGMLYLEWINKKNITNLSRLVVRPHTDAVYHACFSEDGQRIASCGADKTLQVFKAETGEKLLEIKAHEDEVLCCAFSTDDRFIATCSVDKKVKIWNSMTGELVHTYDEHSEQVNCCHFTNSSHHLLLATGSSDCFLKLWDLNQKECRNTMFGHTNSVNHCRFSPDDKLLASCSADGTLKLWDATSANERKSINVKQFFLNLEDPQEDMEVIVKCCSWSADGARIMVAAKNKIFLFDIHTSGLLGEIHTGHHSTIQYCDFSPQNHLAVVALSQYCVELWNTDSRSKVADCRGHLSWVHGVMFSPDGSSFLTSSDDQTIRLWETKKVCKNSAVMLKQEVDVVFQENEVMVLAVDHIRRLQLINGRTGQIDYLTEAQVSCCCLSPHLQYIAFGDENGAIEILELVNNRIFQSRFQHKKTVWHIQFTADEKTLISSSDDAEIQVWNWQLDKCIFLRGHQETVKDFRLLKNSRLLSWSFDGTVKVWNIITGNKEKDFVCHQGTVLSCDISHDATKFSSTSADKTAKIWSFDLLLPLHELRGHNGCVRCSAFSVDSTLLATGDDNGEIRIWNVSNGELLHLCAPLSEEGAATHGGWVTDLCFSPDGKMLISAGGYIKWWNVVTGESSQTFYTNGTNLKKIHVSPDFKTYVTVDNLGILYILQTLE
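System: Apoptosome proteins | Medium: Hepes pH 7.5 with detergent and BSA | Also added: Cytochrome c trigger plus (Z-DEVD)2-Rh110 caspase-3 substrate | Incubation: 30 min compound preincubation, 50 min activation, room temperature | Detection: Rhodamine 110 fluorescence at Ex 480/Em 540 nm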
MEKK2mut PB1 HTS = signal of MEK5 binding to mutant human MEKK2 PB1 domain; bead flow cytometry, Alexa488-MEK5 binding to MEKK2 mutant; percent response, % at 10 µM; 290,000 tested, 0.35% active; in the data active = percent response above about 24%, passing the limit was not always enough
MEKK2wt PB1 HTS = raises or lowers MEK5 binding to wildtype human MEKK2 PB1 domain | bead flow cytometry, Alexa488-MEK5 binding to MEKK2 WT; actives lie on both sides | binding response (% of control), % at 10 µM | 290,000 tested, 1.1% active; in the data active = binding response below about 67% or above about 130%
MEKK3 PB1 HTS = modulators (inhibitors or enhancers) of MEK5 binding to human MEKK3 PB1 domain; Q99759; bead-based flow cytometry, Alexa488-MEK5 binding to MEKK3; actives lie on both sides; 0 = blocked by unlabeled MEK5, 100 = vehicle; binding response (% of control), % at 10 µM; 290,000 tested, 1.4% active;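 active = binding response more than 3 SD above or below the average of its plate-row segment, actives on both sides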;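 also: Alexa488 bead fluorescence after subtracting the streptavidin-only scavenger bead signal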
UBC13 polyUb = human UBC13 polyubiquitination inhibition; 330,000 tested, 0.47% active; inhibition, % at 20 µM; P61088; UBC13 polyubiquitin chain formation, TR-FRET; AID 485273; in the data active = inhibition above about 45%, passing the limit was not always enough
MEKK2wt confirm = raises or lowers MEK5 binding to wildtype human MEKK2, retest | shares compounds with MEKK3 PB1 HTS | bead flow cytometry, Alexa488-MEK5 binding to MEKK2 WT; actives lie on both sides | binding response (% of control), % at 10 µM | 5,900 tested, 2.4% active | AID 1892; in the data active = binding response below about 16% or above about 210%; inactive = in between
MEKK2mut-MEK5 = signal of MEK5 binding to mutant human MEKK2, retest; shares compounds with MEKK3 PB1 HTS; bead flow cytometry, Alexa488-MEK5 binding to MEKK2 mutant; percent response, % at 10 µM; 5,900 tested, 2% active; AID 1893; in the data active = percent response mostly above about 71%, no sharp cut-off; inactive = mostly below about 38%;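 also: higher means compound restores mutant binding toward wildtype level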
MEKK3-MEK5 inh = MEKK3-MEK5 PB1 inhibition, single concentration confirmation; shares compounds with MEKK3 PB1 HTS; bead flow cytometry, Alexa488-MEK5 binding to MEKK3; hits give low values; binding response (% of control), % at 10 µM; 5,900 tested, 1.8% active; AID 1894;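 active = binding response below 72% of control, or above a set upper limit, though filed actives all read lower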;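 also: 100% = DMSO only wells and 0% = binding blocked by excess unlabeled MEK5; lower values mean stronger disruption of MEK5 binding to MEKK3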
* = called active by the depositor; / = no result given; [ ] = another dose, or the depositor's remark.

SMILES | PREPL inhibitor | Apaf1 inhib | MEKK2mut PB1 HTS | MEKK2wt PB1 HTS | MEKK3 PB1 HTS | UBC13 polyUb | MEKK2wt confirm | MEKK2mut-MEK5 | MEKK3-MEK5 inh
CN(C)CCCN1c2ccc([N+](=O)[O-])cc2CCc2cc([N+](=O)[O-])ccc21 | 18 | 26 | 14 | 150* | 111 | -11 | 113 | 6 | 104
Cc1ccc(CNC(=O)c2ccc(Br)o2)cc1 | -15 | -5 | 1 | 99 | 98 | -2 | / | / | /
COCCNC(=S)N1CCC(C(=O)c2ccc(C)cc2)CC1 | 3 | 8 | 1 | 97 | 99 | -5 | / | / | /
O=C(/C(=N/N=C/c1ccc(O)c(O)c1O)c1ccccc1)c1ccccc1 | 22 | 5 | 0 | 104 | 136* | -45 | 96 | -9 | 101
CCOC(=O)c1ccc(NC(=O)CN2C(=O)C(CC)SC(CC)C2=O)cc1 (centres undefined) | -15 | 22 | 1 | 109 | 148* | -5 | 103 | 2 | 99
Cc1ccc[n+](CC(=O)Nc2cc(C(F)(F)F)ccc2Cl)c1 | -3 | -14 | -4 | 95 | 91 | -4 | / | / | /
CCOC(=O)C1CSC2(CCC(c3ccccc3)CC2)N1 (centres undefined) | 1 | -14 | 9 | 136 | 146* | 4 | 99 | -2 | 98
COCCCNC(=O)c1cn(CC(C)C)c(=O)c2c1c1ccccc1n2C | -8 | 3 | 5 | 117 | 110 | 30 | / | / | /
O=C(O)CCNC(=O)/C(=C\C=C\c1ccccc1)NC(=O)c1ccccc1 | -2 | -29 | 35 | 125 | 134* | -7 | 98 | -8 | 99
COc1ccc(C(CNC(=O)Cc2ccccc2F)N2CCCCC2)cc1 (centres undefined) | 15 | -1 | -1 | 113 | 131* | -8 | 108 | -1 | 103
Cc1ccc(Cn2cnc3ccccc32)cc1C | -3 | -2 | -1 | 98 | 74*[inhibitor] | 9 | 108 | 4 | 107
CCOc1ccc(NS(=O)(=O)c2cc(C(=O)N3CCN(c4ccccc4O)CC3)ccc2Cl)cc1 | / | 17 | / | / | / | -1 | / | / | /
COc1ccc(NC(=O)N2CCCC2C(=O)NCCc2ccccc2)cc1 (centres undefined) | / | -1 | 7 | 110 | 109 | -2 | / | / | /
Cc1ccc(S(=O)(=O)c2nc(S(=O)(=O)c3ccccc3)sc2N2CCN(C)CC2)cc1 | 12 | -3 | 6 | 112 | 105 | 2 | / | / | /
COc1ccc(-c2csc(N(CCCN(C)C)C(=O)c3ccc(C(C)(C)C)cc3)n2)cc1 | -59 | 33 | 26* | 162* | 110 | 39 | 172 | 38 | 108
Clc1cccc(Nc2nc(-c3cccnc3)cs2)c1 | 19 | -8 | / | 154* | / | 27 | 103 | -1 | 102
Cc1ccccc1NC(=O)c1nc2nccc(C)n2n1 | 14 | 5 | -3 | 91 | 69*[inhibitor] | -9 | 110 | -2 | 102
COc1cc2nc(N(CCN(C)C)C(=O)c3ccc4ccccc4c3)sc2cc1OC | 18 | 15 | 9 | 113 | 100 | 11 | / | / | /
COc1ccc(C2=C/C(=C\c3ccc(OC(C)=O)cc3)C(=O)O2)cc1 | 23 | -23 | 1 | 104 | 102 | -17 | / | / | /
Cc1cccc2cc3c(N)c(C(=O)Nc4ccc(N5CCOCC5)cc4)sc3nc12 | 28 | 5 | 1 | 102 | 103 | -34 | / | / | /
COc1ccc(NC(=O)CC(C(=O)O)C(C)c2ccccc2)cc1 (centres undefined) | / | 0 | 29* | 160* | 108 | 3 | 103 | -3 | 101
CCc1ccc(N2CC(C(=O)OCC(=O)c3c(N)n(CC(C)C)c(=O)n(C)c3=O)CC2=O)cc1 (centres undefined) | 8 | 14 | / | / | / | 6 | / | / | /
CCN1CCC(C(N)=O)CC1 | 0 | -8 | -35 | 0.0*[inhibitor] | 0.0*[inhibitor] | -2 | 100 | 5 | 105
Cc1cc2ccccc2n1CCNC(=O)C(C)Oc1ccccc1 (centres undefined) | 31 | 35 | -10 | 64*[inhibitor] | 80*[inhibitor] | 18 | 49 | -16 | 82
O=C(c1ccco1)N1CCN(Cc2csc(-c3ccccc3Cl)n2)CC1 | 37 | 15 | 2 | 102 | 95 | -4 | / | / | /
SMILES | PREPL inhibitor | Apaf1 inhib | MEKK2mut PB1 HTS | MEKK2wt PB1 HTS | MEKK3 PB1 HTS | UBC13 polyUb | MEKK2wt confirm | MEKK2mut-MEK5 | MEKK3-MEK5 inh
Cc1ccc(SCC(=O)OC(C)C(=O)NCc2ccccc2)cc1C (centres undefined) | 10 | 19 | / | / | / | 2 | / | / | /
COc1ccc(NC(=O)Nc2ccc3c(c2)C(=O)N([C@H](C)CO)C[C@H](C)[C@@H](CN(C)C(=O)Nc2ccc(OC)cc2)O3)cc1 | 18 | 11 | / | / | / | 3 | / | / | /
Cc1ccc(N2CC(C(=O)NCCc3ccc(S(N)(=O)=O)cc3)CC2=O)cc1 (centres undefined) | 5 | 12 | -14 | 86 | 77*[inhibitor] | -5 | 105 | 2 | 103
NC(=O)CSc1nnc(COc2ccccc2)n1Cc1ccco1 | -8 | -4 | 0 | 120 | 131* | -1 | 96 | -3 | 97
COc1ccc(NC(=O)c2c3c(nc4ccccc24)CCN(Cc2ccccc2)C3)c(OC)c1 | 8 | 7 | -1 | 88 | 75*[inhibitor] | -17 | 113 | 15 | 106
Cc1ccc(-n2[nH]c(C)c(/C=N/NC(=O)c3ccc([N+](=O)[O-])cc3)c2=O)c(C)c1 | 3 | 6 | -4 | 99 | 99 | -52 | / | / | /
CSc1ccc(C(=O)N2CCC(n3nccc3NC(=O)C3CC3)CC2)cc1 | 2 | 6 | -1 | 97 | 99 | 0 | / | / | /
CC(C)[C@H]1CN=C2N(C[C@H](C)NC(=O)CCC3CCCCC3)[C@H](Cc3ccc(O)cc3)CN21 | 9 | 3 | 11 | 112 | 112 | 10 | / | / | /
Cc1cccc(C(=O)N/C(=C\c2ccco2)C(=O)N2CCCC2)c1 | 2 | -134 | -1 | 98 | 96 | -10 | / | / | /
COc1ccc(COc2cc(-c3cccc(OC)c3)nc3ccc(NC(=O)c4ccc(C)cc4)cc23)cc1 | -12 | 14 | -1 | 1.0*[inhibitor] | 1.0*[inhibitor] | -6 | 96 | -2 | 105
COc1ccc(NC(=O)C2CCCN(CCCc3ccccc3)C2)cc1OCC(C)C (centres undefined) | 14 | 13 | 19 | 139* | 110 | 17 | 109 | 3 | 98

Source: PubChem BioAssay
